In ChEMBL document CHEMBL2021842, “COMPARE analysis of the toxicity of an iminoquinone derivative of the imidazo[5,4-f]benzimidazoles with NAD(P)H:quinone oxidoreductase 1 (NQO1) activity and computational docking of quinones as NQO1 substrates” (Bioorg Med Chem, 2012):

Columns and labels:
MDA-MB-435 = experiment: Growth inhibition of human MDA-MB-435 cells; assay type: functional
In short: (§1)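 Part of the NCI DTP 60-cell-line panel. After the single-dose stage, cells were tested at five doses. Read-out is the GI50, the concentration giving 50% inhibition of cell growth, derived for each cell line.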

HeLa = experiment: Cytotoxicity against human HeLa cells assessed as reduction in mean cell viability after 72 hrs by MTT assay; assay type: functional, cell-based
In short: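 HeLa-CCL-2 cells in DMEM with 10% heat-inactivated FBS, 2 mM L-glutamine and nonessential amino acids. Plated at 1000 cells/well with 24 h adherence. Treated in ethanol (1% final) for 72 h at 37 °C under 5% CO₂, with ethanol controls. Absorbance of DMSO-dissolved formazan at 550 nm, 690 nm reference. IC₅₀ by nonlinear regression of percent viability.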

NCI-H226 = experiment: Growth inhibition of human NCI-H226 cells; assay type: functional; in short: as §1
SR = experiment: Growth inhibition of human SR cells assessed as cell growth at 10 uM relative to untreated control; assay type: functional; details: read-out: Activity
In short: (§2)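 This is the first stage of the NCI DTP 60-human-tumour-cell-line screen, covering nine tissue types. Cells receive a single dose of the test compound, and the output is reported as mean growth %.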

SK-MEL-2 = experiment: Growth inhibition of human SK-MEL-2 cells; assay type: functional; in short: as §1
HCT-116 = experiment: Growth inhibition of human HCT116 cells assessed as cell growth at 10 uM relative to untreated control; assay type: functional; details: read-out: Activity
In short: (§3)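 NCI DTP 60-cell-line screen, first stage: a single 10 µM dose of compound given to the human tumour panel. Result reported as percent growth relative to control, on a mean growth graph.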

786-0 [1] = experiment: Growth inhibition of human 786-0 cells; assay type: functional
In short: (§4)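 NCI DTP 60-cell-line screen, second stage: five-dose testing across the human tumour panel. GI₅₀ taken as the concentration needed to inhibit cell growth by 50% in each cell line.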

[2] = Growth inhibition of human Hs 578T cells; assay type: functional; in short: as §4
PC-3 = experiment: Growth inhibition of human PC3 cells; assay type: functional; in short: as §1
RXF 393 = experiment: Growth inhibition of human RXF393 cells; assay type: functional; in short: as §1
NCI-H23 = experiment: Growth inhibition of human NCI-H23 cells; assay type: functional; in short: as §1
OVCAR-8 [3] = experiment: Growth inhibition of human OVCAR8 cells; assay type: functional; in short: as §1
HOP-62 [4] = experiment: Growth inhibition of human HOP62 cells; assay type: functional; in short: as §4
U-251 = experiment: Growth inhibition of human U251 cells; assay type: functional
In short: (§5)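 This is the second, five-dose stage of the NCI DTP 60-cell-line screen. GI50 is the concentration that inhibits cell growth by 50%, derived for each cell line.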

786-0 [5] = experiment: Growth inhibition of human 786-0 cells assessed as cell growth at 10 uM relative to untreated control; assay type: functional; details: read-out: Activity; in short: as §3
OVCAR-4 [6] = experiment: Growth inhibition of human OVCAR4 cells assessed as cell growth at 10 uM relative to untreated control; assay type: functional; details: read-out: Activity
In short: (§6)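 First stage of the NCI DTP 60 human tumour cell-line screen. Cells were exposed to a single dose of 10 µM. Output is reported as growth % relative to control.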

HCT-15 = experiment: Growth inhibition of human HCT15 cells assessed as cell growth at 10 uM relative to untreated control; assay type: functional; details: read-out: Activity; in short: as §3
CCRF-CEM = experiment: Growth inhibition of human CCRF-CEM cells; assay type: functional; in short: as §4
[7] = Cytotoxicity against human GM00637 cells assessed as reduction in mean cell viability after 72 hrs by MTT assay; assay type: cell-based; details: GM00637, 72 h
In short: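 SV40-transformed normal skin fibroblasts (GM00637) in MEM Eagle–Earle BSS with 15% heat-inactivated FBS, 2 mM L-glutamine, 2× amino acids and vitamins. Seeded at 10,000 cells/well and left 24 h to adhere. Ethanol-delivered compound (1% final) for 72 h at 37 °C, 5% CO₂. MTT formazan in DMSO read at 550/690 nm. Viability relative to vehicle; IC₅₀ by nonlinear regression.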

MDA-MB-231 = experiment: Growth inhibition of human MDA-MB-231 cells; assay type: functional; in short: as §1
SNB-75 = experiment: Growth inhibition of human SNB75 cells; assay type: functional; in short: as §5
T47D = experiment: Growth inhibition of human T47D cells; assay type: functional; in short: as §5
SF-268 = experiment: Growth inhibition of human SF268 cells; assay type: functional; in short: as §1
HCC 2998 = experiment: Growth inhibition of human HCC2998 cells; assay type: functional; in short: as §4
SF-539 = experiment: Growth inhibition of human SF539 cells; assay type: functional; in short: as §1
MCF7 = experiment: Growth inhibition of human MCF7 cells assessed as cell growth at 10 uM relative to untreated control; assay type: functional; details: read-out: Activity; in short: as §6
HOP-62 [8] = experiment: Growth inhibition of human HOP62 cells assessed as cell growth at 10 uM relative to untreated control; assay type: functional; details: read-out: Activity; in short: as §3
CAKI-1 [9] = experiment: Growth inhibition of human Caki1 cells assessed as cell growth at 10 uM relative to untreated control; assay type: functional; details: read-out: Activity; in short: as §3
LOX IMVI = experiment: Growth inhibition of human LOXIMVI cells; assay type: functional; in short: as §4
KM12 [10] = experiment: Growth inhibition of human KM12 cells; assay type: functional; in short: as §4
OVCAR-4 [11] = experiment: Growth inhibition of human OVCAR4 cells; assay type: functional; in short: as §1
DU-145 [12] = experiment: Growth inhibition of human DU145 cells assessed as cell growth at 10 uM relative to untreated control; assay type: functional; details: read-out: Activity; in short: as §3
OVCAR-8 [13] = experiment: Growth inhibition of human OVCAR8 cells assessed as cell growth at 10 uM relative to untreated control; assay type: functional; details: read-out: Activity; in short: as §6
DU-145 [14] = experiment: Growth inhibition of human DU145 cells; assay type: functional; in short: as §4
SNB-19 = experiment: Growth inhibition of human SNB19 cells; assay type: functional; in short: as §5
SN12C [15] = experiment: Growth inhibition of human SN12C cells; assay type: functional; in short: as §5
KM12 [16] = experiment: Growth inhibition of human KM12 cells assessed as cell growth at 10 uM relative to untreated control; assay type: functional; details: read-out: Activity; in short: as §3
ACHN = experiment: Growth inhibition of human ACHN cells; assay type: functional; in short: as §4
OVCAR-3 = experiment: Growth inhibition of human OVCAR3 cells assessed as cell growth at 10 uM relative to untreated control; assay type: functional; details: read-out: Activity; in short: as §6
CAKI-1 [17] = experiment: Growth inhibition of human Caki1 cells; assay type: functional; in short: as §4
UO-31 = experiment: Growth inhibition of human UO31 cells; assay type: functional; in short: as §5
Malme-3M = experiment: Growth inhibition of human MALME-3M cells; assay type: functional; in short: as §4
NCI/ADR-RES = experiment: Growth inhibition of human NCI/ADR-RES cells assessed as cell growth at 10 uM relative to untreated control; assay type: functional; details: read-out: Activity; in short: as §6
SN12C [18] = experiment: Growth inhibition of human SN12C cells assessed as cell growth at 10 uM relative to untreated control; assay type: functional; details: read-out: Activity; in short: as §2
TK-10 = experiment: Growth inhibition of human TK10 cells; assay type: functional; in short: as §5
SK-MEL-28 = experiment: Growth inhibition of human SK-MEL-28 cells assessed as cell growth at 10 uM relative to untreated control; assay type: functional; details: read-out: Activity; in short: as §6
BT-549 = experiment: Growth inhibition of human BT549 cells; assay type: functional; in short: as §4
COLO 205 = experiment: Growth inhibition of human COLO205 cells; assay type: functional; in short: as §4
NCI-H460 = experiment: Growth inhibition of human NCI-H460 cells; assay type: functional; in short: as §1
[19] = Growth inhibition of human RPMI8266 cells; assay type: functional; in short: as §1

N=C1c2nc3n(c2C(=O)c2nc4n(c21)CCCC4)CCCC3
GI50 (MDA-MB-435): 0.245 µM
IC50 (HeLa): 1.55 µM
GI50 (NCI-H226): 1.74 µM
growth at 10 µM (SR): 69.5%
GI50 (SK-MEL-2): 38 µM
growth at 10 µM (HCT-116): 65.8%
GI50 (786-0 [1]): 44.7 µM
GI50 [2]: 2.19 µM
GI50 (PC-3): 100 µM
GI50 (RXF 393): 16.6 µM
GI50 (NCI-H23): 1.38 µM
GI50 (OVCAR-8 [3]): 31.6 µM
GI50 (HOP-62 [4]): 2.45 µM
GI50 (U-251): 10 µM
growth at 10 µM (786-0 [5]): 89%
growth at 10 µM (OVCAR-4 [6]): 96.2%
growth at 10 µM (HCT-15): 6.18%
GI50 (CCRF-CEM): 49 µM
IC50 [7]: 3.63 µM
GI50 (MDA-MB-231): 39.8 µM
GI50 (SNB-75): 2.19 µM
GI50 (T47D): 17.4 µM
GI50 (SF-268): 8.51 µM
GI50 (HCC 2998): 4.79 µM
GI50 (SF-539): 2.57 µM
growth at 10 µM (MCF7): -6.98%
growth at 10 µM (HOP-62 [8]): 52.3%
growth at 10 µM (CAKI-1 [9]): 88.8%
GI50 (LOX IMVI): 0.562 µM
GI50 (KM12 [10]): 13.2 µM
GI50 (OVCAR-4 [11]): 34.7 µM
growth at 10 µM (DU-145 [12]): -93.9%
growth at 10 µM (OVCAR-8 [13]): 91.5%
GI50 (DU-145 [14]): 1.41 µM
GI50 (SNB-19): 2.57 µM
GI50 (SN12C [15]): 1.7 µM
growth at 10 µM (KM12 [16]): 66.7%
GI50 (ACHN): 30.9 µM
growth at 10 µM (OVCAR-3): 98.4%
GI50 (CAKI-1 [17]): 15.5 µM
GI50 (UO-31): 2.34 µM
GI50 (Malme-3M): 1.86 µM
growth at 10 µM (NCI/ADR-RES): 85.7%
growth at 10 µM (SN12C [18]): -86.1%
GI50 (TK-10): 70.8 µM
growth at 10 µM (SK-MEL-28): -67.2%
GI50 (BT-549): 2.04 µM
GI50 (COLO 205): 1.86 µM
GI50 (NCI-H460): 1.62 µM
GI50 [19]: 25.7 µM
